Experimental data published in ChEMBL document CHEMBL2417391, “Additional cytotoxic pyridoacridine alkaloids from the ascidian Cystodytes violatinctus and biogenetic considerations” (J Nat Prod, 2013).

Key:
Type in all cases: functional, cell-based
SW480 = experiment: Cytotoxicity against human SW480 cells after 48 hrs by MTT assay; settings: SW480, 48 h
Method in brief: (§1)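 Colon lines HCT116 and SW480 kept in DMEM with 10% FBS, 2 mM L-glutamine, penicillin/streptomycin. 20 × 10^3 cells/well seeded, overnight adhesion, then 48 h treatment at 10−10 to 10−4 M, serially diluted in medium from 10−2 M DMSO stock; triplicates. Viability by MTT (3 h), formazan in 2-propanol/HCl read at 540 nm; IC50 by sigmoidal curve fitting.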

A-375 = experiment: Cytotoxicity against human A375 cells after 48 hrs by MTT assay; settings: A-375, 48 h
Method in brief: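 A375 melanoma cells grown in RPMI complete medium with 10% FBS, 2 mM L-glutamine, penicillin/streptomycin. Seeded 20 × 10^3 cells/well, adhered overnight, then exposed 48 h to serial dilutions from 10−10 to 10−4 M (from 10−2 M DMSO stock) in triplicate. MTT 1 mg/mL added for 3 h, formazan dissolved in 2-propanol/HCl, absorbance 540 nm; IC50 from sigmoidal dose–response fit.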

HCT-116 = experiment: Cytotoxicity against human HCT116 cells after 48 hrs by MTT assay; settings: HCT-116, 48 h; method in brief: as §1

C/C=C(\C)C(=O)NCCc1c2c3c(ccnc3c3ncsc13)-c1ccccc1N2
IC50 (SW480): 3.3 µM | IC50 (A-375): > 10 µM | IC50 (HCT-116): > 10 µM

CC(C)=CC(=O)NCCc1c2c(c3nccc4c3c1Nc1ccccc1-4)NC(=O)CS2
IC50 (SW480): 9.99 µM | IC50 (A-375): > 10 µM | IC50 (HCT-116): 19 µM

CC(C)=CC(=O)Nc1cc2cc(O)c3nccc4c5ccccc5n1c2c34
IC50 (SW480): 8.48 µM | IC50 (A-375): 6 µM | IC50 (HCT-116): 4.32 µM

C/C=C(\C)C(=O)Nc1cc2cc(O)c3nccc4c5ccccc5n1c2c34
IC50 (SW480): > 10 µM | IC50 (A-375): > 10 µM | IC50 (HCT-116): 18.9 µM

O=C1c2cccnc2-c2nccc3c2c1nc1ccccc13 [ASCIDIDEMIN]
IC50 (SW480): 0.1 µM | IC50 (A-375): 0.38 µM | IC50 (HCT-116): 0.25 µM

C/C=C(\C)C(=O)NCCc1c2c(c3nccc4c3c1Nc1ccccc1-4)NC(=O)CS2
IC50 (SW480): > 10 µM | IC50 (A-375): > 10 µM | IC50 (HCT-116): > 10 µM

CC(C)=CC(=O)NCCc1c2c3c(ccnc3c3ncsc13)-c1ccccc1N2
IC50 (SW480): 8.02 µM | IC50 (A-375): 11.8 µM | IC50 (HCT-116): 14.4 µM
